Most compounds without a hit are left out; they make up all but 2.3% or so of the library.
TAAR1 antagonist – human TAAR1 antagonists, primary screen, Fluo-8 calcium fluorescence, CHO RD-HGA16 cells. inhibition, % at 3 µM. 1.5% of 360,000 active. AID 624466, 2012. antagonist. Trace amine-associated receptor 1 (Homo sapiens), Q96RJ0;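 active = inhibition above a per-plate cutoff, the mean inhibition of test compounds on that plate plus 3 SD, cut at about 49% in these data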
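Test system – hTAAR1-expressing CHO RD-HGA16 cells, Gα16-coupled · Reagent – β-PEA at EC80 concentration, post-compound challenge · Compound dosing – 3 µM, single point · Timing – 140 s kinetic read after compound, 140 s after agonist · Detection – Fluo-8 intracellular calcium dye fluorescence, real-time kinetic reads · Control set – DMSO and EC80 PEA controls · Repeats – n of 1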
OXTR ag – human OXTR agonists, primary screen, fluorescence, CHO-OTR cells, Fluo-8 calcium; 0.32% of 320,000 active; Fluo-8 calcium fluorescence; normalized: DMSO 0%, oxytocin 100%; AID 2435, 2010; Oxytocin receptor (Homo sapiens), P30559; activation, % at 3 µM;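 active = activation above the mean of all tested compounds plus 3 SD, cutoff set per screening run, cut at about 20% in these data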;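 note: peak over basal fluorescence ratio from a 100 s FLIPR kinetic read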
Target sequence (P30559 whole entry, looked up): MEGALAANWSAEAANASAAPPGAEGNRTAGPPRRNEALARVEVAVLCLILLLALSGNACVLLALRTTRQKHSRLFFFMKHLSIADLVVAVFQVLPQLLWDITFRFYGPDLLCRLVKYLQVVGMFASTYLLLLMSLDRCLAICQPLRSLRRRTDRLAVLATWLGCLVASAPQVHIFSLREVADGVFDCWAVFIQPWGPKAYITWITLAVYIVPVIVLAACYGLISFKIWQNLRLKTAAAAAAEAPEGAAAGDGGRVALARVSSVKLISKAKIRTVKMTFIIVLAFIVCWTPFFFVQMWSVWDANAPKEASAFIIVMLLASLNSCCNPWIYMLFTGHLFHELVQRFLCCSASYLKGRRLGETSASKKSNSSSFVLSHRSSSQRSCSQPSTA
V1aR counter – agonists of human V1a receptor, primary screen, counter-screen for OXTR agonist project, fluorescence, CHO-V1R cells; Fluo-8 calcium fluorescence, agonist mode; 0% DMSO, 100% 3 nM vasopressin; activation, % at 3 µM; Vasopressin V1a receptor (Homo sapiens), P37288; 0.25% of 320,000 active;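 active = activation above the mean activation of all tested compounds plus 3 SD, per screening run, cut at about 20% in these data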;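 note: signal is peak over basal fluorescence ratio across a 100 second FLIPR read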
OXTR potentiator – human OXTR potentiators, primary screen, fluorescence, CHO-OTR cells, Fluo-8 calcium; Fluo-8 calcium fluorescence, potentiator mode; 0% = oxytocin EC15, 100% = EC100; 0.061% of 320,000 active; activation, % at 3 µM; AID 2445, 2010;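 active = activation above that plate's cutoff, the mean activation of tested compounds plus 3 SD, cut at about 6.6% in these data, passing the limit was not always enough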
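System: human OTR in CHO cells / Also added: sub-maximal oxytocin, roughly EC15 / Control set: EC15 oxytocin low, 75 nM oxytocin high / Schedule: 6 min compound pre-incubation at room temperature, 100 s kinetic read / Compound: single-point 3.0 µM / Replication: singlicate / Technique: Fluo-8 calcium dye fluorescence / Read-out basis: % activation of max/min ratio relative to oxytocin controls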
TAAR1 ag – human TAAR1 agonists, primary screen, Fluo-8 calcium fluorescence, CHO RD-HGA16 cells. 0.99% of 360,000 active. activation, % at 3 µM. vehicle wells 0%, saturating PEA agonist 100%. AID 624467, 2012. Trace amine-associated receptor 1 (Homo sapiens), Q96RJ0;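 active = activation above the mean activation of all test compounds in the run plus 3 SD, cut at about 38% in these data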
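Signal – calcium-sensitive Fluo-8 signal, excitation 470-495, emission 515-575 nm · System – RD-HGA16 (CHO) cells co-expressing Gα16 and hTAAR1 · Incubation – 17-24 h seeding, 75 min 37 °C dye, 30 min RT · Compound dosing – 3 µM single concentration · Repeats – no replicates (n 1)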
A number is an active result; n = inactive; x = no result shown.

SMILES	TAAR1 antagonist	OXTR ag	V1aR counter	OXTR potentiator	TAAR1 ag
Cc1ccc(S(=O)(=O)NCC(=O)NNC(=O)c2ccccc2Cl)cc1C	n	n	n	n	n
CCOc1ccc(OCCC(=O)Nc2ccccc2C(=O)NC2CC2)cc1	n	x	x	x	n
NC(Cc1ccccc1)c1csc(NC(=O)c2cccc(OC(F)(F)F)c2)n1 (stereo not drawn)	n	x	x	x	45
C=CCN1CCS(=O)(=O)N(Cc2ccccc2)[C@@H](C(C)C)C1=O	n	x	x	x	n
COc1ccccc1-c1cccc(-c2nc(C(=O)N3CCCCC3)cc3c2[C@H](CCO)N(S(=O)C(C)(C)C)C3)c1 (stereo partly drawn)	58	x	x	x	n
O=C(c1ccccc1NS(=O)(=O)c1cccc2cccnc12)N1CCOCC1	n	n	n	n	n
CC(C)c1ccccc1NC(=O)Nc1nc(C(N)Cc2ccc(C(F)(F)F)cc2)cs1 (stereo not drawn)	n	x	x	x	38
CCN(CC)C(=O)CSc1nc2ccc(NC(=O)CSc3nnc(COc4ccccc4C)n3C)cc2s1	56	n	n	n	n
CC(=O)N(C)c1ccc(NC(=O)Nc2ccc(C)c(C)c2)cc1	58.5	n	n	n	n
COc1cc(C(=O)NC(=S)N(CCc2ccccc2)CCc2ccccc2)cc(OC)c1OC	53.2	n	n	n	n
CC(C)CC(=O)N1CCN(Cc2ccccc2[N+](=O)[O-])CC1	n	n	n	n	n
Cn1cc(C(c2ccccn2)c2cn(C)c3ccccc23)c2ccccc21	n	n	n	n	41
COc1ccc(-c2nc3c(C)cc(Br)cn3c2CC2CCCCC2)cc1OC	n	x	x	x	n
O=[N+]([O-])c1ccc(N2CCN(c3ccc([N+](=O)[O-])cc3CO)CC2)c(CO)c1	52.8	n	n	n	n
CCOc1ccc(/C=N/OCC(=O)NC(c2ccccc2)c2ccccc2)cc1	53.4	n	n	n	n
CCCCCN1C=CC=C/C1=C\C=C(C#N)C#N	n	n	n	n	n
Cc1cc(C)n2nc(SCC(=O)N3CCCCC3C)nc2n1 (stereo not drawn)	n	n	n	n	n
COc1cccc(NC(=O)CN(C)C(=O)c2cc(-c3ccco3)nc3ccccc23)c1	n	n	n	n	n
Cc1cccc(N=C2NC(=O)/C(=C/c3cccn3C)S2)c1	n	n	n	n	n
Cc1nc2ccccn2c1-c1csc(Nc2cccc(O)c2)n1	55	x	x	x	n
CCOc1ccc(/C=C2\CCCc3c2nc2ccccc2c3C(=O)O)cc1OC	x	100.2	134.8	n	x
CC1CCCCC12NC(=O)N(CC(=O)N1CCN(Cc3ccc(C#N)cc3)CC1)C2=O (stereo not drawn)	n	n	n	n	n
O=C(COc1ccc(Cl)cc1)Nc1nc(-c2ccc(S(=O)(=O)N3CCOCC3)cc2)cs1	62	n	n	n	n
COC(=O)C(CC(C)C)N(Cc1ccc(Br)cc1)S(=O)(=O)CCl (stereo not drawn)	n	x	x	x	n
O=S(=O)(CS(=O)(=O)c1ccc(Br)cc1)c1ccc(Br)cc1	n	x	x	x	n
SMILES	TAAR1 antagonist	OXTR ag	V1aR counter	OXTR potentiator	TAAR1 ag
NC(Cc1ccc(Cl)cc1)c1csc(NC(=O)NCC2CCCCC2)n1 (stereo not drawn)	n	x	x	x	46
CCOC(=O)c1ccccc1OCc1cc(/C=N/NC(=O)c2cccnc2)ccc1OC	81	n	n	n	n
Fc1ccc2nc(-c3ccc(CN4CCC5(CC4)CNc4ccccc45)cc3)c(-c3ccccc3)nc2c1	n	x	x	x	n
COCCCN1C(=O)C(=O)/C(=C(/O)c2ccc(C)cc2)C1/C=C/c1ccccc1 (stereo not drawn)	n	n	n	n	n
COc1ccc(-c2csc(C(O)c3ccc(OC)cc3)n2)cc1 (stereo not drawn)	n	x	x	x	n
COc1cc(CCN=Cc2cccc(OC)c2O)c([N+](=O)[O-])cc1OC	n	x	x	x	n
O=C(NCc1cccc(C(F)(F)F)c1)c1cc(-c2ccccc2)nn1CC1CC(c2cccnc2)=NO1 (stereo not drawn)	n	n	n	n	n
C=CCN(c1ccccc1OC)S(=O)(=O)c1cccc(C(=O)OCC(=O)c2c(N)n(C)c(=O)n(C)c2=O)c1	51.7	x	x	x	n
Cc1ccccc1Nc1nc(N)nc(COC(=O)c2cccc(S(=O)(=O)NCc3ccccc3)c2)n1	55	n	n	n	n
COc1ccc(C(=O)N[C@H](C(=O)Nc2nc3c(s2)CCCC3)C(C)C)cc1	n	n	n	n	n
O=c1oc2c3c4c(cc2c(C(F)(F)F)c1CCN1CCOCC1)CCCN4CCC3	n	34	33	n	41
C=CCn1c(C)cc(C(=O)CSc2nc3ccccc3[nH]2)c1C	60	n	n	n	n
COc1ccccc1CNC(=O)c1cc(-c2ccccc2C)nn1CC1CC(c2cccnc2)=NO1 (stereo not drawn)	n	n	n	n	n
CCCCCCOc1ccc(/C(C)=N/NC2=NCCN2)cc1[N+](=O)[O-]	n	n	n	n	38
CCN(CC(=O)Nc1ccccc1OC)C(=O)c1ccc2[nH]c3c(c2c1)CC(C)CC3 (stereo not drawn)	56	n	n	n	n
CC(C)NC(=O)N(C)C[C@H]1Oc2c(NC(=O)Nc3ccc4c(c3)OCO4)cccc2C(=O)N([C@H](C)CO)C[C@@H]1C	n	n	n	n	n
CCCCNCc1ccc(OCc2ccc(Cl)nc2)c(OC)c1	n	n	n	n	n
Nc1c(-c2ccc(C(F)(F)F)cc2)nc2ncccn12	n	x	x	x	n
O=C1NC(=S)SC1=Cc1cccs1	n	x	x	x	n
CCCC1=NN2C(=N)/C(=C\c3cc(C)n(-c4cc(C)cc(C)c4)c3C)C(=O)N=C2S1	53.2	n	n	n	41.8
C=CCN(c1ccc(OC)cc1)S(=O)(=O)c1ccc(Cl)c(C(=O)OCC(=O)NC2CC2)c1	n	n	n	n	n
CCC1(c2ccccc2)NC(=O)N(CC(=O)Nc2cc(S(=O)(=O)N3CCCCCC3)ccc2OC)C1=O (stereo not drawn)	69.7	n	n	n	n
CC(C)C[C@H](NC(=O)c1nc[nH]c1C(=O)NCCCCCNC(=O)OC(C)(C)C)C(=O)OC(C)(C)C	n	n	n	n	n

Screens as filed in PubChem BioAssay.
